Data from ChEMBL document CHEMBL1150787, “The L80I substitution in the reverse transcriptase domain of the hepatitis B virus polymerase is associated with lamivudine resistance and enhanced viral replication in vitro” (Antimicrob Agents Chemother, 2007).
Calls of active or inactive are those of the source. The calls are words filed in the database; no cut-off is given here.

Assays:
HBV genotype D [1] = test: Antiviral activity against HBV genotype D in human Huh7 cells assessed as inhibition of viral replication after 5 days; assay type: functional, organism-based; settings: Hepatitis B virus, Huh-7, 120 h
How it was run: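 Huh7 cells (DMEM, 10% FBS, 37°C, 5% CO2) at 60–80% confluence were transiently transfected with a wild-type HBeAg-negative HBV clone or mutants. They were exposed continuously to LMV (0–10 μM) or ADV (0–10 μM). Day-5 intracellular core-associated HBV DNA was measured by Southern blot, autoradiography and densitometry, normalized to untreated controls. Three assays were pooled; EC50 came from a three-parameter logistic fit.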

HBV genotype D [2] = test: Antiviral activity against HBV genotype D with reverse transcriptase L80I mutation in human Huh7 cells assessed as inhibition of viral replication after 5 days; assay type: functional, organism-based; settings: Hepatitis B virus, Huh-7, 120 h
How it was run: (§1)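 Huh7 cells grown in DMEM with 10% FBS at 37°C and 5% CO₂, then transiently transfected with each HBV construct. Cultures were exposed continuously to LMV at 0, 0.001, 0.01, 0.1, 1 or 10 μM for 5 days. Intracellular core-associated HBV DNA was quantified by Southern blot, autoradiography and densitometry, normalised to untreated controls. EC50 was taken from a three-parameter logistic fit of three pooled assays.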

HBV genotype D [3] = test: Antiviral activity against HBV genotype D with reverse transcriptase M204I mutation in human Huh7 cells assessed as inhibition of viral replication after 5 days; assay type: functional, organism-based; settings: hepatitis B virus genotype D; Huh-7; how it was run: as §1
HBV genotype D [4] = test: Antiviral activity against HBV genotype D with reverse transcriptase L80I/M204I mutation in human Huh7 cells assessed as inhibition of viral replication after 5 days; assay type: functional, organism-based; settings: hepatitis B virus genotype D; Huh-7; how it was run: as §1
HBV genotype D [5] = test: Antiviral activity against HBV genotype D with reverse transcriptase L180M/M204I mutation in human Huh7 cells assessed as inhibition of viral replication after 5 days; assay type: functional, organism-based; settings: hepatitis B virus genotype D; Huh-7; how it was run: as §1
HBV genotype D [6] = test: Antiviral activity against HBV genotype D with reverse transcriptase L80I/L180M/M204I mutation in human Huh7 cells assessed as inhibition of viral replication after 5 days; assay type: functional, organism-based; settings: hepatitis B virus genotype D; Huh-7; how it was run: as §1
HBV genotype D [7] = test: Antiviral activity against HBeAg-deficient HBV genotype D with precore G1896A mutation in human Huh7 cells assessed as inhibition of viral replication after 5 days; assay type: functional, organism-based; settings: Hepatitis B virus, Huh-7, 120 h; how it was run: as §1
HBV genotype D [8] = test: Antiviral activity against HBeAg-deficient HBV genotype D with precore G1896A mutation and reverse transcriptase L80I mutation in human Huh7 cells assessed as inhibition of viral replication after 5 days; assay type: functional, organism-based; settings: Hepatitis B virus, Huh-7, 120 h; how it was run: as §1
HBV genotype D [9] = test: Antiviral activity against HBeAg-deficient HBV genotype D with precore G1896A mutation and reverse transcriptase M204I mutation in human Huh7 cells assessed as inhibition of viral replication after 5 days; assay type: functional, organism-based; settings: hepatitis B virus genotype D; Huh-7; how it was run: as §1
HBV genotype D [10] = test: Antiviral activity against HBeAg-deficient HBV genotype D with precore G1896A mutation and reverse transcriptase L80I/M204I mutation in human Huh7 cells assessed as inhibition of viral replication after 5 days; assay type: functional, organism-based; settings: hepatitis B virus genotype D; Huh-7; how it was run: as §1
HBV genotype D [11] = test: Antiviral activity against HBeAg-deficient HBV genotype D with precore G1896A mutation and reverse transcriptase L180M/M204I mutation in human Huh7 cells assessed as inhibition of viral replication after 5 days; assay type: functional, organism-based; settings: hepatitis B virus genotype D; Huh-7; how it was run: as §1
HBV genotype D [12] = test: Antiviral activity against HBeAg-deficient HBV genotype D with precore G1896A mutation and reverse transcriptase L80I/L180M/M204I mutation in human Huh7 cells assessed as inhibition of viral replication after 5 days; assay type: functional, organism-based; settings: hepatitis B virus genotype D; Huh-7; how it was run: as §1
HBV genotype D [13] = test: Antiviral activity against HBV genotype D in human Huh7 cells assessed as viral replication yield at 1 uM after 5 days relative to control; assay type: functional, hepatitis B virus genotype D, Huh-7
How it was run: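 Transiently transfected Huh7 cells were cultured for 5 days with or without 1 μM LMV. Intracellular core-associated HBV DNA was measured by Southern blot, corrected for transfection efficiency using supernatant HBsAg (IMX enzyme immunoassay), and expressed relative to the mean of the uninhibited controls (set to 1.0). Data come from at least three experiments.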

HBV genotype D [14] = test: Antiviral activity against HBV genotype D with reverse transcriptase L80I mutation in human Huh7 cells assessed as viral replication yield at 1 uM after 5 days relative to control; assay type: functional, hepatitis B virus genotype D, Huh-7
How it was run: (§2)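 Huh7 transfectants were cultured for 5 days with or without 1 μM LMV. Intracellular core-associated HBV DNA was measured by Southern blot and densitometry. Yields were corrected for transfection efficiency by HBsAg in supernatant (IMX immunoassay) and expressed relative to the mean of uninhibited controls (1.0). Each value comes from at least three experiments.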

HBV genotype D [15] = test: Antiviral activity against HBV genotype D with reverse transcriptase M204I mutation in human Huh7 cells assessed as viral replication yield at 1 uM after 5 days relative to control; assay type: functional, hepatitis B virus genotype D, Huh-7; how it was run: as §2
HBV genotype D [16] = test: Antiviral activity against HBV genotype D with reverse transcriptase L80I/M204I mutation in human Huh7 cells assessed as viral replication yield at 1 uM after 5 days relative to control; assay type: functional, hepatitis B virus genotype D, Huh-7; how it was run: as §2
HBV genotype D [17] = test: Antiviral activity against HBV genotype D with reverse transcriptase L180M/M204I mutation in human Huh7 cells assessed as viral replication yield at 1 uM after 5 days relative to control; assay type: functional, hepatitis B virus genotype D, Huh-7; how it was run: as §2
HBV genotype D [18] = test: Antiviral activity against HBV genotype D with reverse transcriptase L80I/L180M/M204I mutation in human Huh7 cells assessed as viral replication yield at 1 uM after 5 days relative to control; assay type: functional, hepatitis B virus genotype D, Huh-7; how it was run: as §2
HBV genotype D [19] = test: Antiviral activity against HBeAg-deficient HBV genotype D with precore G1896A mutation in human Huh7 cells assessed as viral replication yield at 1 uM after 5 days relative to control; assay type: functional, hepatitis B virus genotype D, Huh-7; how it was run: as §2
HBV genotype D [20] = test: Antiviral activity against HBeAg-deficient HBV genotype D with precore G1896A mutation and reverse transcriptase L80I mutation in human Huh7 cells assessed as viral replication yield at 1 uM after 5 days relative to control; assay type: functional, hepatitis B virus genotype D, Huh-7; how it was run: as §2
HBV genotype D [21] = test: Antiviral activity against HBeAg-deficient HBV genotype D with precore G1896A mutation and reverse transcriptase M204I mutation in human Huh7 cells assessed as viral replication yield at 1 uM after 5 days relative to control; assay type: functional, hepatitis B virus genotype D, Huh-7; how it was run: as §2
HBV genotype D [22] = test: Antiviral activity against HBeAg-deficient HBV genotype D with precore G1896A mutation and reverse transcriptase L80I/M204I mutation in human Huh7 cells assessed as viral replication yield at 1 uM after 5 days relative to control; assay type: functional, hepatitis B virus genotype D, Huh-7; how it was run: as §2
HBV genotype D [23] = test: Antiviral activity against HBeAg-deficient HBV genotype D with precore G1896A mutation and reverse transcriptase L180M/M204I mutation in human Huh7 cells assessed as viral replication yield at 1 uM after 5 days relative to control; assay type: functional, hepatitis B virus genotype D, Huh-7; how it was run: as §2
HBV genotype D [24] = test: Antiviral activity against HBeAg-deficient HBV genotype D with precore G1896A mutation and reverse transcriptase L80I/L180M/M204I mutation in human Huh7 cells assessed as viral replication yield at 1 uM after 5 days relative to control; assay type: functional, hepatitis B virus genotype D, Huh-7; how it was run: as §2
HBV genotype D [25] = test: Effect on replication efficiency of HBV genotype D with reverse transcriptase L80I mutation in human Huh7 cells assessed as decrease in viral replication yield at 1 uM after 5 days relative to control; assay type: functional, hepatitis B virus genotype D, Huh-7; set-up: scale not given: the % may be the effect or the level left; how it was run: as §2
HBV genotype D [26] = test: Effect on replication efficiency of HBV genotype D with reverse transcriptase L80I/M204I mutation in human Huh7 cells assessed as increase in viral replication yield at 1 uM after 5 days relative to control; assay type: functional, hepatitis B virus genotype D, Huh-7; how it was run: as §2
HBV genotype D [27] = test: Effect on replication efficiency of HBV genotype D with reverse transcriptase L80I/L180M/M204I mutation in human Huh7 cells assessed as decrease in viral replication yield at 1 uM after 5 days relative to control; assay type: functional, hepatitis B virus genotype D, Huh-7; set-up: scale not given: the % may be the effect or the level left; how it was run: as §2
HBV genotype D [28] = test: Effect on replication efficiency of HBeAg-deficient HBV genotype D with precore G1896A mutation and reverse transcriptase L80I/M204I mutation in human Huh7 cells assessed as decrease in viral replication yield at 1 uM after 5 days relative to control; assay type: functional, hepatitis B virus genotype D, Huh-7; set-up: scale not given: the % may be the effect or the level left; how it was run: as §2
HBV genotype D [29] = test: Effect on replication efficiency of HBeAg-deficient HBV genotype D with precore G1896A mutation and reverse transcriptase L80I/L180M/M204I mutation in human Huh7 cells assessed as increase in viral replication yield at 1 uM after 5 days relative to control; assay type: functional, hepatitis B virus genotype D, Huh-7; how it was run: as §2
HBV genotype D [30] = test: Effect on replication efficiency of HBeAg-deficient HBV genotype D with precore G1896A mutation and reverse transcriptase L80I mutation in human Huh7 cells assessed as decrease viral replication yield at 1 uM after 5 days relative to control; assay type: functional, hepatitis B virus genotype D, Huh-7; set-up: scale not given: the % may be the effect or the level left; how it was run: as §2

In the case of `Nc1ccn([C@@H]2CS[C@H](CO)O2)c(=O)n1` [LAMIVUDINE], the EC50 (HBV genotype D [1]) is reported as 410 nM, the EC50 (HBV genotype D [2]) is reported as 30 nM and the Activity (HBV genotype D [3]) is reported as “inactive”. The Activity (HBV genotype D [4]) was “inactive”, the Activity (HBV genotype D [5]) was “inactive” and the Activity (HBV genotype D [6]) was “inactive”. The EC50 (HBV genotype D [7]) was 460 nM, the EC50 (HBV genotype D [8]) was 30 nM and the Activity (HBV genotype D [9]) was “inactive”. The Activity (HBV genotype D [10]) was “inactive”, the Activity (HBV genotype D [11]) was “inactive” and the Activity (HBV genotype D [12]) was “inactive”. For the same compound, the “fold change (FC)” value (HBV genotype D [13]) was 0.33, the “fold change (FC)” value (HBV genotype D [14]) was 0.06 and the “fold change (FC)” value (HBV genotype D [15]) was 0.38. For the same compound, the “fold change (FC)” value (HBV genotype D [16]) was 3.76, the “fold change (FC)” value (HBV genotype D [17]) was 0.65 and the “fold change (FC)” value (HBV genotype D [18]) was 0.34. For the same compound, the “fold change (FC)” value (HBV genotype D [19]) was 0.35, the “fold change (FC)” value (HBV genotype D [20]) was 0.04 and the “fold change (FC)” value (HBV genotype D [21]) was 1.4. For the same compound, the “fold change (FC)” value (HBV genotype D [22]) was 0.27, the “fold change (FC)” value (HBV genotype D [23]) was 0.54 and the “fold change (FC)” value (HBV genotype D [24]) was 3.27. The Activity (HBV genotype D [25]) was 82%, the Activity (HBV genotype D [26]) was 902% and the Activity (HBV genotype D [27]) was 48%. For the same compound, the Activity (HBV genotype D [28]) was 80%, the Activity (HBV genotype D [29]) was 506% and the Activity (HBV genotype D [30]) was 88%.
